Test results as given in ChEMBL document CHEMBL3992512, “The Discovery and Hit-to-Lead Optimization of Tricyclic Sulfonamides as Potent and Efficacious Potentiators of Glycine Receptors” (J Med Chem, 2017).
The source made the active and inactive calls.

Tests used:
[1] = Intrinsic clearance in human liver microsomes; format: ADME, microsome; details: read-out: CLH
[2] = biological target: T1, Glycine receptor subunit alpha-3 (Homo sapiens, UniProt O75311); experiment: Positive allosteric modulation of human glycine alpha3 receptor expressed in HEK293T cells assessed as potentiation of glycine-induced increase in chloride ion flux after 4 mins by membrane potential blue dye based FLIPR assay; format: cell-based, HEK-293T
T1 sequence (O75311 whole entry): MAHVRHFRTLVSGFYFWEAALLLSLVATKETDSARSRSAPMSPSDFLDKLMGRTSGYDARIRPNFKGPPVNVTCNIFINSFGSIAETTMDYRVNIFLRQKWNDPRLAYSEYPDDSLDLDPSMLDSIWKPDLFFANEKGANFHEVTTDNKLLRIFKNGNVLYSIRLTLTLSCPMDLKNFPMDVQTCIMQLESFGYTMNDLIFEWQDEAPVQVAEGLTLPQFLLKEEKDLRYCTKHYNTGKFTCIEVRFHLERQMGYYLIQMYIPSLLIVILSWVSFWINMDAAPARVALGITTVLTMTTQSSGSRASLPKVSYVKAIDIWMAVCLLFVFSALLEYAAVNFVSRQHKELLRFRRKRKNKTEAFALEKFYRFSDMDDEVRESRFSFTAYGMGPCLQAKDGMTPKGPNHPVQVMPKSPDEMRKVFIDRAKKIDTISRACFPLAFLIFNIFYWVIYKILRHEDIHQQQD

[3] = Intrinsic clearance in mouse liver microsomes up to 40 mins in presence of NADPH; format: ADME, microsome; details: read-out: CLH
[4] = Passive apparent permeability in MDCK cells; format: ADME, cell-based, Canis lupus familiaris; details: dog
Summary of the method: (§1)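 Bidirectional transport at 5 μM, in triplicate, across MDCK cells carrying control vector, human MDR1 or human ABCG2 (BCRP). Passive Papp is the mean of both directions in vector-control cells. Efflux ratios come from the MDR1 and BCRP lines.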

[5] = biological target: T1, Glycine receptor subunit alpha-3; experiment: Binding affinity to human glycine alpha3 receptor expressed in HEK293T cells by SPR assay; parameters: species or system HEK-293T
[6] = biological target: Glycine receptor alpha-3/beta (Homo sapiens) (UniProt O75311+P48167); experiment: Positive allosteric modulation of human glycine alpha3beta receptor expressed in HEK293T cells assessed as compound concentration required to induce up to 3-fold leftward shift in glycine-induced increase in chloride ion flux after 4 mins by Schild plot analysis; format: cell-based
Summary of the method: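 HEK293T cells stably expressing human GlyRα3β, ~12000 cells/well, plated overnight and loaded with membrane potential blue dye. Glycine 1:2 dilution series premixed with compound at varying concentrations in HEPES/NaCl/mannitol buffer, pH 7.4. FLIPR fluorescence read 4 min and processed as AUC over baseline. mEC₃ is the lowest tested concentration giving a ≥3-fold leftward shift of glycine EC₅₀.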

human MDR1 = experiment: Efflux ratio of passive apparent permeability in MDCK cells harboring human MDR1; format: ADME, cell-based, Canis lupus familiaris; details: dog; summary of the method: as §1
[7] = Ratio of unbound Cmax in mouse brain to EC50 for glycine alpha3 receptor in mouse model of spared nerve injury-induced tactile allodynia at 20 mg/kg, po
Mus musculus [8] = experiment: Antiallodynic activity in mouse model of spared nerve injury-induced tactile allodynia assessed as tactile threshold at 20 mg/kg, po measured 60 mins post dose by Von Frey filament assay (reference value: 0.82 +/- 0.19 g); format: functional
[9] = Ratio of unbound Cmax in mouse brain to EC50 for glycine alpha3 receptor in mouse model of spared nerve injury-induced tactile allodynia at 10 mg/kg, po
Summary of the method: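 Mice dosed orally; unbound brain Cmax is total brain concentration × brain fraction unbound, sampled at multiple time points. It is divided by EC₅₀ for potentiation of mouse GlyRα3.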

Mus musculus [10] = species on record: Mus musculus; experiment: Ex vivo positive allosteric modulation of glycine receptor in C57BL/6 mouse spinal cord assessed as potentiation of glycine-induced post synaptic current amplitude at 0.5 uM at holding potential of -60 mV after 10 mins in presence of sodium channel inhibitor TTX/AMPA/kainate receptor antagonist CNQX/GABAa receptor antagonist bicuculline/NMDA receptor antagonist APV by electrophysiology method relative to glycine alone
Summary of the method: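 Adult mouse spinal cord slices; dorsal horn neurons in laminae I–II were identified histologically and confirmed glycinergic by focal glycine (20 μM) with strychnine (10 μM) reversal. Postsynaptic current amplitude was recorded with glycine 20 μM alone, then with glycine plus compound at 0.5 μM, then with strychnine added. The readout is the mean ratio of PSC amplitude (compound + glycine / glycine alone), n = 5.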

[11] = Oral bioavailability in mouse at 10 mg/kg; format: ADME, organism-based; details: in vivo
human BCRP = experiment: Efflux ratio of passive apparent permeability in MDCK cells harboring human BCRP; format: ADME, cell-based, Canis lupus familiaris; details: dog; summary of the method: as §1

Structure (SMILES)	microsomal CLint [1]	EC50 [2]	microsomal CLint [3]	Papp [4]	Kd [5]	MEC [6]	efflux ratio (human MDR1)	Ratio [7]	Activity (Mus musculus [8])	Ratio [9]	fold change (FC) (Mus musculus [10])	bioavailability [11]	efflux ratio (human BCRP)
C[C@H]1[C@H]2C(=O)N(C)c3ccncc3[C@H]2CN1S(=O)(=O)c1ccc2c(c1)OCO2	83 µL/min/mg	50 nM	254 µL/min/mg	43.1 ×10⁻⁶ cm/s	11 nM	0.025 µM	1.6						
CN1C(=O)[C@H]2CN(S(=O)(=O)c3ccc4occc4c3)C[C@H]2c2cnccc21		20000 to 25000 nM			> 20000 nM	> 25 µM		1.9	inactive				
CN1C(=O)[C@@H]2CN(S(=O)(=O)c3ccc4occc4c3)C[C@@H]2c2cnccc21		450 nM	188 µL/min/mg	69 ×10⁻⁶ cm/s	190 nM	0.2 µM	1.5		1.53 g	1.2	4.4	100%	1.1
